pIC50: −log10 of the molar value.
What was measured:
[1] = target: T1, Toll-like receptor 7 (Homo sapiens) (UniProt Q9NYK1); test: Agonist activity at human TLR7 expressed in HEK293 cells assessed as induction of receptor activation incubated for 6 hrs by NF-kappaB-luciferase reporter gene assay; assay type: cell-based
T1 sequence (whole entry): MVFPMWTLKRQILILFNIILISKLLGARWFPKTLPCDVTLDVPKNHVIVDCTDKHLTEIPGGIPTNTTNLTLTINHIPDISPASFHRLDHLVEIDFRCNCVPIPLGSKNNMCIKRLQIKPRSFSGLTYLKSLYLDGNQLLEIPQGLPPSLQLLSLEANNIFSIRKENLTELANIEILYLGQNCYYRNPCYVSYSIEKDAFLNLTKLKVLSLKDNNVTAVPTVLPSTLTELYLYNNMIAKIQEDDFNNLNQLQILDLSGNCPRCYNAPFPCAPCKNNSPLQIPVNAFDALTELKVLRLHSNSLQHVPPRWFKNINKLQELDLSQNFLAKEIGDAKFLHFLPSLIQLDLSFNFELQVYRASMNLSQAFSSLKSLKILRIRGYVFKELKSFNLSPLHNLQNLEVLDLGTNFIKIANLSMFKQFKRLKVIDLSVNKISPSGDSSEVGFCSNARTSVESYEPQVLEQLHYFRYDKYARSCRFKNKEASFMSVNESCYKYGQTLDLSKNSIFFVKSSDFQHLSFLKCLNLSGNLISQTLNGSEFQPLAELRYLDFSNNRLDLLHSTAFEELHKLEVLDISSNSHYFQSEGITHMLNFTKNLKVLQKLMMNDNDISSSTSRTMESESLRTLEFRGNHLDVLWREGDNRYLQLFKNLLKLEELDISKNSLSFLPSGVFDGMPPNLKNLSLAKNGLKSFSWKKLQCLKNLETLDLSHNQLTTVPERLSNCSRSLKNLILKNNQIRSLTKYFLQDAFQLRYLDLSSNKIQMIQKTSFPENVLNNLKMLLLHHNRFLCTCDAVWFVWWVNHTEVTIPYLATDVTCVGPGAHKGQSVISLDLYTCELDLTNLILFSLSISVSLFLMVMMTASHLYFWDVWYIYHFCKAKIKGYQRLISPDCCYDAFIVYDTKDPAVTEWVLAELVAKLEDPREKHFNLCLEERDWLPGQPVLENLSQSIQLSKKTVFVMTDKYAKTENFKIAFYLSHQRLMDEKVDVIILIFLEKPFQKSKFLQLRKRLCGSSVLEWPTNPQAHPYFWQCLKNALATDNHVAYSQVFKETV
In short: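 HEK cell-based assay using a wild-type TLR7 expression vector; a parallel TLR8 vector construct served for selectivity. Results are expressed as lowest effective concentration (LEC), averaged over independent experiments where determined two or more times. A separate HEK 293 cytotoxicity (TOX) assay gave CC50 alongside.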

[2] = target: T2, Toll-like receptor 8 (Homo sapiens) (UniProt Q9NR97); test: Agonist activity at human TLR8 expressed in HEK293 cells assessed as induction of receptor activation incubated for 6 hrs by NF-kappaB-luciferase reporter gene assay; assay type: cell-based
T2 sequence (whole entry): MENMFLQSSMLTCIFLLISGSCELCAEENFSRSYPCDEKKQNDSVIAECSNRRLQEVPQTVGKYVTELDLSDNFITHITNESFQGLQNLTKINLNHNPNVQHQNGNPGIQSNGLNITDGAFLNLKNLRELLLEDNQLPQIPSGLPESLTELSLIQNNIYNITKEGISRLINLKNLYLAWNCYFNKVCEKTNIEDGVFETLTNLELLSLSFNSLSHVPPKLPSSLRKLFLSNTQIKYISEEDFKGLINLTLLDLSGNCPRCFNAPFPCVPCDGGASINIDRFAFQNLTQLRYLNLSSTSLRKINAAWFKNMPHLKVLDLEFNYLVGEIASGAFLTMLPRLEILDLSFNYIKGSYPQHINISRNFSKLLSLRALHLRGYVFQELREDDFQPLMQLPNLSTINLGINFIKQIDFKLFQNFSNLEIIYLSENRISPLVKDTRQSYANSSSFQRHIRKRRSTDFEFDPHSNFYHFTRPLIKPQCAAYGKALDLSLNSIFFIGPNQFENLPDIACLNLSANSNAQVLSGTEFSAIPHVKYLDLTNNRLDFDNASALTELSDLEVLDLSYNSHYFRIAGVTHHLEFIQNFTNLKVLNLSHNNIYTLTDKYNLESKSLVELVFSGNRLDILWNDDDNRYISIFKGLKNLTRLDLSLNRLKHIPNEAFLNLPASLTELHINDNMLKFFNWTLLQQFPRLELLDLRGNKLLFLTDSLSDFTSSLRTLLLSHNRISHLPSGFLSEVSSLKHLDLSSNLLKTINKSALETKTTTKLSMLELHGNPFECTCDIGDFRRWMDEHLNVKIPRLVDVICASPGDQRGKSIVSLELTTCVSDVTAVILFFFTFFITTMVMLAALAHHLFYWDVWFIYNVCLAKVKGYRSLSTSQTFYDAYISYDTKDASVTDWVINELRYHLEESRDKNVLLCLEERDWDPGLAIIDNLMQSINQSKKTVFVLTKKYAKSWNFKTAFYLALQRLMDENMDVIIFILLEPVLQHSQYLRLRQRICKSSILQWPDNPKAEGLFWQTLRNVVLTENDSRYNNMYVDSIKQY

[3] = target: T1, Toll-like receptor 7 (Homo sapiens); test: Agonist activity at TLR7 in human PBMC assessed as suppression of HCV replicon replication in human HuH7 luc/neo cells harboring RNA encoding bicistronic expression construct comprising wild type HCV type 1b NS3-NS5B regions exposed to conditioned media from compound treated PBMCs after 24 hrs by luciferase reporter gene assay; assay type: cell-based
In short: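 Human PBMCs were incubated with compound. Their medium was then transferred onto an HCV replicon system, so the antiviral read-out reflects interferon and cytokines the PBMCs induced. Values are reported as lowest effective concentration (LEC), averaged when determined in two or more independent experiments.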

[4] = Cytotoxicity against HEK293 cells assessed as reduction in cell viability after 6 hrs by ATP lite assay; assay type: cell-based; conditions: human
[5] = target: Voltage-gated inwardly rectifying potassium channel KCNH2 (Homo sapiens, UniProt Q12809); test: Inhibition of radioligand binding to human ERG expressed in HEK293 cell membranes by scintillation counting method
Voltage-gated inwardly rectifying potassium channel KCNH2, sequence (Q12809 whole entry): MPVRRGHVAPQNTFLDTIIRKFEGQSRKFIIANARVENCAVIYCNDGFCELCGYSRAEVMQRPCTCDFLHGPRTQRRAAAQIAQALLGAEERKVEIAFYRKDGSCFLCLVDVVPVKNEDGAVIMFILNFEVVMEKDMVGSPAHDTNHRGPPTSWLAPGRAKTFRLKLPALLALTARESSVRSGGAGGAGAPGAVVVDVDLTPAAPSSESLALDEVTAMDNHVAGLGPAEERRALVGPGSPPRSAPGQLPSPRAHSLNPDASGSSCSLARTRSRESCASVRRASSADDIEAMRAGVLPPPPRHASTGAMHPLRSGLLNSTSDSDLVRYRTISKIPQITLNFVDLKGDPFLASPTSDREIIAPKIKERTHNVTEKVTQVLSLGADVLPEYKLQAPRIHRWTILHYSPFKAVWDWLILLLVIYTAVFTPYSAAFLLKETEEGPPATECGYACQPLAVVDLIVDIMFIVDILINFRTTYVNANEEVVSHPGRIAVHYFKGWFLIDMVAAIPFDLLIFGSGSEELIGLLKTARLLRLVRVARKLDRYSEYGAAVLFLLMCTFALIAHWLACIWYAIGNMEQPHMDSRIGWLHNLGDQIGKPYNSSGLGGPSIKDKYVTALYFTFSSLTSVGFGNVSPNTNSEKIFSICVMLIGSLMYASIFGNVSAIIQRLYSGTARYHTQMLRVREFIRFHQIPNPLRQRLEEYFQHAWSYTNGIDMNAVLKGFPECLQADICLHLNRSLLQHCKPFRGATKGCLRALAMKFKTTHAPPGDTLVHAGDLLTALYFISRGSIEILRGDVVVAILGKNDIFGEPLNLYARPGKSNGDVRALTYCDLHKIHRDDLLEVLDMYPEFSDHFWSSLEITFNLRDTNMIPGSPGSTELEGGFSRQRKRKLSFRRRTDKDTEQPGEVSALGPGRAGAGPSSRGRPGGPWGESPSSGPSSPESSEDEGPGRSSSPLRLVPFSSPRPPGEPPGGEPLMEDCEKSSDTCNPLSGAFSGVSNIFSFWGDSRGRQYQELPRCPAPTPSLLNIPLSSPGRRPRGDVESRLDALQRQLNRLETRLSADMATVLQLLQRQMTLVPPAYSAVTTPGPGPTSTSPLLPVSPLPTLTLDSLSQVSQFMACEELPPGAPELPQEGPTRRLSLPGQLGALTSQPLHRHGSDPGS

[6] = target: D(1A) dopamine receptor (Homo sapiens, UniProt P21728); test: Inhibition of dopamine D1 receptor (unknown origin)
D(1A) dopamine receptor, sequence (P21728 whole entry): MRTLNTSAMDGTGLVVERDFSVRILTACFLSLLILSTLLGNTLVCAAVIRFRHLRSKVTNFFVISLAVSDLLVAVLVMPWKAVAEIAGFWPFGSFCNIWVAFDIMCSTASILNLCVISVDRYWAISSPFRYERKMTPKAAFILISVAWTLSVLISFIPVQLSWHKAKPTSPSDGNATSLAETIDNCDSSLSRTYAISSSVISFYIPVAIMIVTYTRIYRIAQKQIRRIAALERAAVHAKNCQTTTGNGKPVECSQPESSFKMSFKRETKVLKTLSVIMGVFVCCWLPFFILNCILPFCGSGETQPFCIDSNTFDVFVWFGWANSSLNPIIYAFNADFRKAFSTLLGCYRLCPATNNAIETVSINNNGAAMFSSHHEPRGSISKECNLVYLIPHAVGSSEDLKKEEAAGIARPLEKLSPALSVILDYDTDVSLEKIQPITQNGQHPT

[7] = target: 5-hydroxytryptamine receptor 2A (Homo sapiens, UniProt P28223); test: Inhibition of 5-HT2A receptor (unknown origin)
5-hydroxytryptamine receptor 2A, sequence (P28223 whole entry): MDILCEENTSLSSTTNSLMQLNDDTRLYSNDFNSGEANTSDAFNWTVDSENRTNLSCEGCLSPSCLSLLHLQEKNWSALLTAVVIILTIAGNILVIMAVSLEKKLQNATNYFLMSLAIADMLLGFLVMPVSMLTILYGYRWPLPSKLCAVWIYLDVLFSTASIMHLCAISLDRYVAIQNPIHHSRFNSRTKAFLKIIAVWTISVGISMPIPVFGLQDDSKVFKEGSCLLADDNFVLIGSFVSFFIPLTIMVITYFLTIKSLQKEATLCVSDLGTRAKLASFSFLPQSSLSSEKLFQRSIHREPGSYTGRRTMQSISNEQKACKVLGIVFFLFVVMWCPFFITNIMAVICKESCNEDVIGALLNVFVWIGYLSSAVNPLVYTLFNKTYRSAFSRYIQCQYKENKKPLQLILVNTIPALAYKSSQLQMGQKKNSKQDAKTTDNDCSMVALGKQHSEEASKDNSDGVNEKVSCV

[8] = target: Cytochrome P450 2D6 (Homo sapiens, UniProt P10635); test: Inhibition of CYP2D6 (unknown origin); assay type: ADME
Cytochrome P450 2D6, sequence (P10635 whole entry): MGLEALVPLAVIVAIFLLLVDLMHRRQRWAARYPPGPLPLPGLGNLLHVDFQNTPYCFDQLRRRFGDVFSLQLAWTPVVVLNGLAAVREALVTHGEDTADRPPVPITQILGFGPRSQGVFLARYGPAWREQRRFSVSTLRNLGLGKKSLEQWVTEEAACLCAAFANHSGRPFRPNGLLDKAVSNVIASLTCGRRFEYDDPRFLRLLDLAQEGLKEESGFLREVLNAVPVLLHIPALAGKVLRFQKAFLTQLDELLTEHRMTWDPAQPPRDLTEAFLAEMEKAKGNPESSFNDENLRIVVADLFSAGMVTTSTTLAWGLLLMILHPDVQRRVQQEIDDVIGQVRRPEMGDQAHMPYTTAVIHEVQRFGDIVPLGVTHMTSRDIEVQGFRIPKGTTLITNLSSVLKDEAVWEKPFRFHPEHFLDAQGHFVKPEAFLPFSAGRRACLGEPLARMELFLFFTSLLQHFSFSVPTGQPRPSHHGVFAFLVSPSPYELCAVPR

[9] = Metabolic stability in mouse liver microsomes assessed as compound metabolized at 1 uM after 15 mins; assay type: ADME, microsome; conditions: read-out: Drug metabolism
In short: (§1)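 Mouse (M) or human (H) liver microsomes incubated with compound at 1 μM; percent metabolized after 15 min.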

[10] = Metabolic stability in human liver microsomes assessed as compound metabolized at 1 uM after 15 mins; assay type: ADME, microsome; conditions: read-out: Drug metabolism; in short: as §1
[11] = target: Alpha-1A adrenergic receptor; test: Inhibition of alpha-1A adrenergic receptor (unknown origin)

In the case of `CCC[C@@H](CCO)Nc1nc(N)nc2cc(OC)ccc12`, the MEC [1] was 0.2 µM, the MEC [2] was 0.13 µM and the MEC [3] was 0.5 µM. For the same molecule, the CC50 at 6 h [4] was > 24000 nM, the pIC50 [5] was < 5.00 and the pIC50 [6] was 5.24. The pIC50 [7] was 5.75, the pIC50 [8] was 6.22 and the metabolised at 0.25 h, 1 µM [9] was 65%. It also gave a metabolised at 0.25 h, 1 µM [10] of 35% and a pIC50 [11] of 5.63.

Reference: ChEMBL document CHEMBL4130635, “2,4-Diaminoquinazolines as Dual Toll-like Receptor (TLR) 7/8 Modulators for the Treatment of Hepatitis B Virus” (J Med Chem, 2018)
